Test results as given in ChEMBL document CHEMBL3856186, “Partial Activation and Inhibition of TRPV1 Channels by Evodiamine and Rutaecarpine, Two Major Components of the Fruits of Evodia rutaecarpa” (J Nat Prod, 2016).
Active and inactive are the calls of the source. The rule behind the calls is not given here.

Experiments:
Type in all cases: cell-based
[1] = biological target: Transient receptor potential cation channel subfamily V member 1 (Rattus norvegicus) (UniProt O35433); experiment: Partial antagonist activity at rat TRPV1 expressed in HEK293 cells assessed as effect on capsaicin-induced inward current at 10 uM by whole-cell patch clamp method (reference value: -431 +/- 43.1 pA/pF)
Transient receptor potential cation channel subfamily V member 1 (Rattus norvegicus), sequence (O35433 whole entry): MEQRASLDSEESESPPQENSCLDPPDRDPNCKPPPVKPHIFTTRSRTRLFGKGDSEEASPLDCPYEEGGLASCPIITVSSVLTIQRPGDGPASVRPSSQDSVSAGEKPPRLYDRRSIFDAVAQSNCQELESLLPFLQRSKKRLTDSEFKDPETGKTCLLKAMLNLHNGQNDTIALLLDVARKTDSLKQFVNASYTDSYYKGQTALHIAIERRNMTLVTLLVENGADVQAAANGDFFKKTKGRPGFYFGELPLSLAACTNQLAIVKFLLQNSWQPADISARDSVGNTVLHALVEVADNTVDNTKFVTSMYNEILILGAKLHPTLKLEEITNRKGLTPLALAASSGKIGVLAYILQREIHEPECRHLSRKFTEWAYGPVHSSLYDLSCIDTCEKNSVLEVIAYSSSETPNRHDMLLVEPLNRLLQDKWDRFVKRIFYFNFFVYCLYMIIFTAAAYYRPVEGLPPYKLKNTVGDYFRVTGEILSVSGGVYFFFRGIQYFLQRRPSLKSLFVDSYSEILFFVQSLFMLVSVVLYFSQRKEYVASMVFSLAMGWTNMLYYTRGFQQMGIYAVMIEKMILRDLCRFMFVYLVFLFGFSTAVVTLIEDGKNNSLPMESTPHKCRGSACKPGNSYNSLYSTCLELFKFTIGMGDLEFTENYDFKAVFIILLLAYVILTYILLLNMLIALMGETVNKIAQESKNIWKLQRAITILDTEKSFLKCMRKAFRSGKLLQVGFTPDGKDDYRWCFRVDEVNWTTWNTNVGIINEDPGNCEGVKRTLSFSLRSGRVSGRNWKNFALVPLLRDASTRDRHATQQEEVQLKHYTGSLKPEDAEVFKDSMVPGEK
Method in brief: (§1)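 HEK293 cells transiently expressing rat TRPV1 (EGFP cotransfected) were patched in whole-cell mode 1 day post-transfection. Cells were held at −60 mV in Ca2+-containing standard bath (pH 7.4) at ~25 °C. Capsaicin-evoked peak current amplitude was quantified. Sigmoidal curve fitting gave EC50 or IC50 values.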

[2] = biological target: Transient receptor potential cation channel subfamily V member 1 (Rattus norvegicus) (UniProt O35433); experiment: Partial antagonist activity at rat TRPV1 expressed in HEK293 cells assessed as effect on capsaicin-induced inward current at 0.1 uM by whole-cell patch clamp method (reference value: -151.2 +/- 33 pA/pF); method in brief: as §1
[3] = biological target: Transient receptor potential cation channel subfamily V member 1 (Rattus norvegicus) (UniProt O35433); experiment: Partial antagonist activity at rat TRPV1 expressed in HEK293 cells assessed as effect on capsaicin-induced inward current at 0.1 uM by whole-cell patch clamp method (reference value: -327.4 +/- 52.3 pA/pF); method in brief: as §1
[4] = biological target: Transient receptor potential cation channel subfamily V member 1 (Rattus norvegicus) (UniProt O35433); experiment: Partial antagonist activity at rat TRPV1 expressed in HEK293 cells assessed as effect on capsaicin-induced inward current at 10 uM by whole-cell patch clamp method (reference value: -[…] +/- […] pA/pF)
[5] = biological target: Transient receptor potential cation channel subfamily V member 1 (Rattus norvegicus) (UniProt O35433); experiment: Partial antagonist activity at rat TRPV1 expressed in HEK293 cells assessed as effect on capsaicin-induced inward current at 0.1 uM by whole-cell patch clamp method (reference value: -7 +/- 2.6 pA/pF); method in brief: as §1
[6] = biological target: Transient receptor potential cation channel subfamily V member 1 (Rattus norvegicus) (UniProt O35433); experiment: Agonist activity at rat TRPV1 channel expressed in HEK293 cells assessed as reversal potential at 10 uM and -60 mV holding potential by whole-cell patch-clamp method
Method in brief: (§2)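 Rat TRPV1 cDNA and an EGFP reporter were cotransfected into HEK293 cells, with recording 1 day later. Whole-cell voltage clamp was run at room temperature (~25 °C) in standard bath (2 mM CaCl2, pH 7.4) with a KCl/MgATP/EGTA pipette solution. Steps from −100 to +100 mV (100 ms) gave I–V curves. Agonist was applied until desensitization, and peak current was scored. EC50 came from a sigmoidal fit.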

[7] = biological target: Transient receptor potential cation channel subfamily V member 1 (Rattus norvegicus) (UniProt O35433); experiment: Partial antagonist activity at rat TRPV1 expressed in HEK293 cells assessed as effect on capsaicin-induced inward current at 0.6 uM by whole-cell patch clamp method (reference value: -7 +/- 2.6 pA/pF); method in brief: as §1
[8] = biological target: Transient receptor potential cation channel subfamily V member 1 (Rattus norvegicus) (UniProt O35433); experiment: Partial antagonist activity at rat TRPV1 expressed in HEK293 cells assessed as effect on capsaicin-induced inward current at 10 uM by whole-cell patch clamp method (reference value: -7 +/- 2.6 pA/pF); method in brief: as §1
[9] = biological target: Transient receptor potential cation channel subfamily V member 1 (Rattus norvegicus) (UniProt O35433); experiment: Partial antagonist activity at rat TRPV1 expressed in HEK293 cells assessed as effect on capsaicin-induced inward current at 10 uM by whole-cell patch clamp method; method in brief: as §1
[10] = biological target: Transient receptor potential cation channel subfamily V member 1 (Rattus norvegicus) (UniProt O35433); experiment: Partial antagonist activity at rat TRPV1 expressed in HEK293 cells assessed as effect on capsaicin-induced inward current at 0.6 uM by whole-cell patch clamp method (reference value: -431 +/- 43.1 pA/pF); method in brief: as §1
[11] = biological target: Transient receptor potential cation channel subfamily V member 1 (Rattus norvegicus) (UniProt O35433); experiment: Partial antagonist activity at rat TRPV1 expressed in HEK293 cells assessed as effect on capsaicin-induced inward current at 0.6 uM by whole-cell patch clamp method (reference value: -480.7 +/- 96.9 pA/pF); method in brief: as §1
[12] = biological target: Transient receptor potential cation channel subfamily V member 1 (Rattus norvegicus) (UniProt O35433); experiment: Partial antagonist activity at rat TRPV1 expressed in HEK293 cells assessed as effect on proton-induced channel current at 1 uM and -60 mV holding potential co-treated with proton by whole-cell patch clamp method
Method in brief: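 Proton-activated currents were recorded in rat TRPV1-expressing HEK293 cells held at −60 mV in whole-cell mode, with bath buffered to pH 6 with 10 mM MES, at ~25 °C. Peak current amplitude was the read-out.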

[13] = biological target: Transient receptor potential cation channel subfamily V member 1 (Rattus norvegicus) (UniProt O35433); experiment: Agonist activity at rat TRPV1 channel expressed in HEK293 cells assessed as induction of maximum channel current at 10 uM at -60 mV holding potential by whole-cell patch-clamp method; method in brief: as §2
[14] = biological target: Transient receptor potential cation channel subfamily V member 1 (Rattus norvegicus) (UniProt O35433); experiment: Partial antagonist activity at rat TRPV1 expressed in HEK293 cells assessed as effect on capsaicin-induced inward current at 0.1 uM by whole-cell patch clamp method (reference value: -431 +/- 43.1 pA/pF); method in brief: as §1
[15] = biological target: Transient receptor potential cation channel subfamily V member 1 (Rattus norvegicus) (UniProt O35433); experiment: Partial antagonist activity at rat TRPV1 expressed in HEK293 cells assessed as effect on capsaicin-induced inward current at 1 uM by whole-cell patch clamp method (reference value: -480.7 +/- 96.9 pA/pF); method in brief: as §1
[16] = biological target: Transient receptor potential cation channel subfamily V member 1 (Rattus norvegicus) (UniProt O35433); experiment: Partial antagonist activity at rat TRPV1 expressed in HEK293 cells assessed as effect on capsaicin current density at 0.1 uM pretreated for 180 sec followed by capsaicin addition at -60 mV holding potential in presence of extracellular calcium by whole-cell patch-clamp method (reference value: -327.4 +/- 52.3 pA/pF); method in brief: as §1
[17] = biological target: Transient receptor potential cation channel subfamily V member 1 (Rattus norvegicus) (UniProt O35433); experiment: Partial antagonist activity at rat TRPV1 expressed in HEK293 cells assessed as inhibition of capsaicin-induced inward current at -60 mV holding potential pretreated for 180 secs prior to capsaicin addition in presence of extracellular calcium by whole-cell patch-clamp method; method in brief: as §1
[18] = biological target: Transient receptor potential cation channel subfamily V member 1 (Rattus norvegicus) (UniProt O35433); experiment: Partial antagonist activity at rat TRPV1 expressed in HEK293 cells assessed as effect on capsaicin-induced inward current at 1 uM by whole-cell patch clamp method (reference value: -327.4 +/- 52.3 pA/pF); method in brief: as §1
[19] = biological target: Transient receptor potential cation channel subfamily V member 1 (Rattus norvegicus) (UniProt O35433); experiment: Agonist activity at rat TRPV1 channel expressed in HEK293 cells assessed as outward rectifying current at 10 uM and -60 mV holding potential by whole-cell patch-clamp method; method in brief: as §2
[20] = biological target: Transient receptor potential cation channel subfamily V member 1 (Rattus norvegicus) (UniProt O35433); experiment: Agonist activity at rat TRPV1 channel expressed in HEK293 cells assessed as induction of inward current at 10 uM and -60 mV holding potential by whole-cell patch-clamp method; method in brief: as §2

Activity [1]: -237 pA/pF | Activity [2]: -94.8 pA/pF | Activity [3]: -236 pA/pF | Activity [4]: -393 pA/pF | Activity [5]: -6.4 pA/pF | Activity [6]: 0 mV | Activity [7]: -35.9 pA/pF | Activity [8]: -165 pA/pF | Activity [9]: -439 pA/pF | Activity [10]: -328 pA/pF | Activity [11]: -422 pA/pF | Activity [12]: -158 pA/pF | Activity [13]: -143 pA/pF | Activity [14]: -390 pA/pF | Activity [15]: -296 pA/pF | Activity [16]: -243 pA/pF | inhibition [17]: Dose-dependent effect | Activity [18]: -195 pA/pF | Activity [19]: Active | Activity [20]: Active
Compound: CN1c2ccccc2C(=O)N2CCc3c([nH]c4ccccc34)C21 (stereo not given)
